Sampled rows, rich in hits. Any-hit rate of the full collection: about 3%.
S1P3 agonist = agonists of human S1P3 receptor. Q99500. S1P3 NFAT-BLA reporter cells, agonism, FRET ratio; relative to 1 µM S1P, basal subtracted. activation, % at 4.5 µM. actives 0.1% (n = 60,000). AID 373;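 active = activation above the screen-wide mean plus 3 SD, cut at about 4.5% in these data, passing the limit was not always enough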
Target sequence (Q99500 whole entry, looked up): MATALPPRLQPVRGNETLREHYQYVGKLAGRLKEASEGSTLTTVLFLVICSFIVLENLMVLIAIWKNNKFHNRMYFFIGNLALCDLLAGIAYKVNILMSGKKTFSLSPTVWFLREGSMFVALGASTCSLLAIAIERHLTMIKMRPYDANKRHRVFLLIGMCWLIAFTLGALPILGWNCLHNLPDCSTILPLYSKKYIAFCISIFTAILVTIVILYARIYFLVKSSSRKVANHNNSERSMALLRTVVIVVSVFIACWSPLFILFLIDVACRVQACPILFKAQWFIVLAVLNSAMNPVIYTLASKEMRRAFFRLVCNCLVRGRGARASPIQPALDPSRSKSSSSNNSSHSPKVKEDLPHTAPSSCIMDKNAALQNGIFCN
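Assay system: CHO cells stably expressing human S1P3, Gα16 and NFAT-β-lactamase reporter. Timing: overnight plating, 4 h compound 37 °C, 2 h substrate RT. Signal: β-lactamase FRET emission ratio 460/535 nm. Measure: percent activation versus median 1 µM S1P response, basal-subtracted, per plate. Repeats: primary screen single test, confirmation screen in triplicate.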
S1P1 ag-PAM = activates or potentiates agonism at human S1P1 receptor; P21453; S1P1 CRE-bla cells, forskolin, beta-lactamase FRET, potentiator mode; S1P1 agonist co-added at EC20, 2 nM; 100% = saturating reference agonist, 0% = basal; activation, % at 9.5 µM; actives 0.57% (n = 56,000); AID 449;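 active = activation above a cutoff set at the mean activation of all tested compounds plus 3 SD, cut at about 54% in these data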;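 note: forskolin at 4 µM as EC80 and the EC20 agonist is SEW2871; 100% = SEW2871 at its EC100 plus forskolin at EC80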
5-HT1A blocker = blocks the human serotonin 5-HT1a receptor | inhibition, % at 10 µM | CHO 5-HT1a Ga15 NFAT-bla reporter, antagonist mode | actives 0.68% (n = 62,000) | AID 612 | P08908;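 active = inhibition above the mean of all tested compounds plus 3 SD, cut at about 43% in these data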;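 note: receptor stimulated by 5-CT agonist at 100 nM near EC80; beta-lactamase reporter measured by ratiometric fluorescence of a cleavable substrate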
HTR1E antagonist = blocks the human 5-HT1E serotonin receptor | P28566 | CHO 5-HT1E Ga15 NFAT-bla reporter, FRET, antagonist | inhibition, % at 6 µM | actives 0.99% (n = 65,000) | AID 571;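 active = inhibition above a set limit, the mean inhibition across every tested compound plus 3 SD, cut at about 29% in these data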;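 note: signal is the 460 over 535 nm emission ratio of beta-lactamase substrate; 0% = agonist plus DMSO wells and 100% = wells without agonist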
HTR1E agonist = agonists of human 5-HT1E serotonin receptor; P28566; AID 574; CHO 5-HT1E Ga15 NFAT-bla reporter, FRET; 0% DMSO wells, 100% control agonist wells; actives 0.69% (n = 65,000); activation, % at 6 µM;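 active = activation above a set limit, the screen-wide mean activation plus 3 SD, cut at about 8.5% in these data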;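 note: 100% = positive control agonist at 1 µM giving full maximal response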
HTR1A agonist = activates the human 5-HT1a serotonin receptor | P08908 | CHO 5-HT1a Ga15 NFAT-bla reporter, FRET ratio; 0% basal, 100% maximal reference agonist | activation, % at 10 µM | actives 0.56% (n = 65,000);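 active = activation above the screen-wide mean activation plus 3 SD, cut at about 19% in these data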;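 note: 0% = DMSO wells and 100% = 5-CT at EC100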
* = called active by the depositor.

CCOc1ccc2[nH]c(=O)c(CN(Cc3cccs3)Cc3nnnn3C(C)(C)CC)cc2c1 was read as S1P3 agonist 0, S1P1 ag-PAM 9, 5-HT1A blocker 32, HTR1E antagonist 17, HTR1E agonist 9.5* and HTR1A agonist 7.
Screening COc1ccc(-n2ncc3c(N4CCN(c5cccc(C)c5C)CC4)ncnc32)cc1 returned S1P3 agonist 1, S1P1 ag-PAM -24, 5-HT1A blocker -14, HTR1E antagonist 4, HTR1E agonist 2 and HTR1A agonist 0.
Screening c1ccc(-c2csc3nnc(SCc4ccc5c(c4)OCO5)n23)cc1 returned S1P3 agonist 0, S1P1 ag-PAM -21, 5-HT1A blocker 2, HTR1E antagonist 29*, HTR1E agonist 1 and HTR1A agonist -3.
For c1ccc(CCCNc2ncnc3nc[nH]c23)cc1 the results were S1P3 agonist -1, S1P1 ag-PAM 3, 5-HT1A blocker -3, HTR1E antagonist -3, HTR1E agonist 0 and HTR1A agonist -4.
For CCOc1ccc(C(C)=O)cc1N1C(=O)C2C3C=CC(C3)C2C1=O (stereo not given) the results were S1P3 agonist 0, S1P1 ag-PAM -8, 5-HT1A blocker 1, HTR1E antagonist 8, HTR1E agonist 0 and HTR1A agonist -4.
O=C(O)CSC1c2ccccc2C(=O)N1Cc1ccccc1 (stereo not given) was read as 5-HT1A blocker -10, HTR1E antagonist -1, HTR1E agonist 0 and HTR1A agonist -2.
CCN(CC)c1ccc(-c2nn3c(-c4n[nH]c5c4CCC5)nnc3s2)cc1 was read as S1P3 agonist -1, S1P1 ag-PAM -108, 5-HT1A blocker 56*, HTR1E antagonist 70*, HTR1E agonist 2 and HTR1A agonist 2.
Screening Cc1cc(C(=O)CSc2nnnn2-c2ccc(O)cc2)c(C)n1Cc1ccc2c(c1)OCO2 returned S1P3 agonist 0, S1P1 ag-PAM 61*, 5-HT1A blocker 18, HTR1E antagonist 8, HTR1E agonist 1 and HTR1A agonist 1.
`O=C(NCC1CCCO1)c1ccc(S(=O)(=O)N2CCCCC2)cc1` (stereo not given) gave S1P3 agonist -1, S1P1 ag-PAM -21, 5-HT1A blocker -2, HTR1E antagonist -12, HTR1E agonist -1 and HTR1A agonist -2.
Screening Cc1onc(-c2ccccc2Cl)c1C(=O)NCc1ccc2c(c1)cc(C)n2C returned S1P3 agonist -1, S1P1 ag-PAM -8, 5-HT1A blocker -11, HTR1E antagonist 13, HTR1E agonist 1 and HTR1A agonist 1.
For O=C(O)C1C2C=CC(C2)C1C(=O)NCCc1cccc(Cl)c1 (stereo not given) the results were S1P3 agonist 0, 5-HT1A blocker 0, HTR1E antagonist 8, HTR1E agonist 12* and HTR1A agonist 8.
CCOc1ccccc1-n1c(SCC(=O)Nc2nccs2)nnc1-c1ccoc1C was read as S1P3 agonist -2, S1P1 ag-PAM 28, 5-HT1A blocker 26, HTR1E antagonist 19, HTR1E agonist -1 and HTR1A agonist -4.
Cc1cccc(N2CCN(C(=O)C3CCCN(S(=O)(=O)c4cccc5cccnc45)C3)CC2)c1C (stereo not given) was read as S1P3 agonist -1, S1P1 ag-PAM 66, 5-HT1A blocker 6, HTR1E antagonist 0, HTR1E agonist 18* and HTR1A agonist 5.
CC(C)Sc1nc(N2CCOCC2)c2c(c1C#N)CC(C)(C)SC2 was read as S1P3 agonist 0, S1P1 ag-PAM 2, 5-HT1A blocker -10, HTR1E antagonist 12, HTR1E agonist 1 and HTR1A agonist 2.
CCN1C(=O)c2ccccc2S(=O)c2ccc(C(=O)NCCCN3CCCC3=O)cc21 (stereo not given) was read as S1P3 agonist 0, S1P1 ag-PAM -6, 5-HT1A blocker 9, HTR1E antagonist 30*, HTR1E agonist -1 and HTR1A agonist 0.
`Cc1ccc2c(c1)nnn2C1CCN(S(=O)(=O)c2ccc(C(=O)N3CC(C)CC(C)C3)cc2)CC1` (stereo not given) gave S1P3 agonist 0, S1P1 ag-PAM 12, 5-HT1A blocker -15, HTR1E antagonist -6, HTR1E agonist 1 and HTR1A agonist -1.
`CCNc1nc2c(c(=O)n(C)c(=O)n2C)n1Cc1ccc(Cl)cc1` gave S1P3 agonist -2, S1P1 ag-PAM 61*, 5-HT1A blocker 6, HTR1E antagonist 14, HTR1E agonist 1 and HTR1A agonist 14.
`CC1c2[nH]c3ccccc3c2CCN1C(=O)Nc1ccccc1` (stereo not given) gave S1P3 agonist 0, S1P1 ag-PAM 15, 5-HT1A blocker 30, HTR1E antagonist 5, HTR1E agonist 1 and HTR1A agonist -3.
Screening O=C(Oc1ccc(-c2nnco2)cc1)N(c1ccccc1)c1ccccc1 returned S1P3 agonist 16*, 5-HT1A blocker 3, HTR1E antagonist 1, HTR1E agonist 0 and HTR1A agonist -2.
Screening CCOC(=O)COc1cccc2c(=O)n(CC(=O)NCc3ccc4c(c3)OCO4)ccc12 returned S1P3 agonist 0, S1P1 ag-PAM 16, 5-HT1A blocker 6, HTR1E antagonist 47*, HTR1E agonist 1 and HTR1A agonist 2.
Screening Cc1ccccc1-n1c(SC(C)C(N)=O)nnc1-c1cccnc1 (stereo not given) returned S1P3 agonist 0, S1P1 ag-PAM -24, 5-HT1A blocker 1, HTR1E antagonist 5, HTR1E agonist 27* and HTR1A agonist 0.
For CCCNC(=O)c1c(N)n(-c2cccc(OC)c2)c2nc3ccccc3nc12 the results were S1P3 agonist 2, S1P1 ag-PAM -151, 5-HT1A blocker -26, HTR1E antagonist -11, HTR1E agonist 8.7* and HTR1A agonist 42*.
Screening O=C(Nc1ccc(Oc2ccc(NC(=O)c3ccco3)c(NC(=O)c3ccco3)c2)cc1)c1ccco1 returned S1P3 agonist 0, S1P1 ag-PAM -10, 5-HT1A blocker 59*, HTR1E antagonist 18, HTR1E agonist -1 and HTR1A agonist -2.
For COc1ccc(CN2CCC(C(=O)N3CCN(c4ccccc4F)CC3)CC2)cc1OC the results were S1P3 agonist -2, S1P1 ag-PAM -22, 5-HT1A blocker 2, HTR1E antagonist -9, HTR1E agonist 0 and HTR1A agonist 0.
Screening CCOc1ccc(-n2c(SCc3nc(-c4cccs4)no3)nnc2-c2ccncc2)cc1 returned S1P3 agonist -1, S1P1 ag-PAM -12, 5-HT1A blocker 50*, HTR1E antagonist 13, HTR1E agonist 0 and HTR1A agonist 6.
`C=CCNC(=O)C1CCCN(S(C)(=O)=O)C1` (stereo not given) gave S1P3 agonist -1, S1P1 ag-PAM 14, 5-HT1A blocker 3, HTR1E antagonist 5, HTR1E agonist 14* and HTR1A agonist 0.
Screening Cc1ccc(CNC(=O)C2c3ccccc3C(=O)N3CCc4ccccc4C23)o1 (stereo not given) returned S1P3 agonist 0, S1P1 ag-PAM 24, 5-HT1A blocker 21, HTR1E antagonist 7, HTR1E agonist -1 and HTR1A agonist -3.

Source: PubChem
